Compounds with a hit are over-represented: about 3.7% of the library has one in this group of screens.
KCNQ1 act: potentiators or activators of human KCNQ1 potassium channel | hit rate 0.35% among 310,000 | CHO-K1 KCNQ1, thallium flux FluxOR fluorescence; stronger effect = higher value | B-score at 10 µM | AID 2648 | P51787;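 active means fluorescence ratio B-score, a plate-corrected score, at least three library SD, with initial intensity B-score within 5 SD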
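Material: CHO-K1 cells stably expressing KCNQ1. Medium: assay buffer for compound exposure, DMSO matched across wells. Reagent: K+/Tl+ depolarizing stimulus. Compound dosing: single-concentration screen. Times: 37 °C overnight plating, 90-min dark dye load, 20-min compound pretreatment. Technique: FluxOR Tl+ flux fluorescence.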
KCNK3 inh: human KCNK3 channel inhibition, primary screen | AID 602410 | O14649 | CHO-KCNK3 thallium flux, FluxOR fluorescence; stronger effect = lower value | B-score at 10 µM | hit rate 0.84% among 340,000;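 active means B-score under library mean minus 4 SD, starting fluorescence ratio at most library mean plus 5 SD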;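 further: more negative B-score means stronger inhibition of thallium flux through KCNK3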
KCNQ1 inh: blocks the human KCNQ1 potassium channel; B-score at 10 µM; AID 2642; CHO-K1 KCNQ1, FluxOR thallium flux fluorescence; stronger effect = higher value; P51787; hit rate 1.3% among 310,000;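 active means compounds whose thallium flux B-score, printed positive for inhibition, exceeds three library SD while starting fluorescence stays within three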;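 further: channel opened by potassium depolarization with thallium stimulus after 20 min compound exposure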
KCNK9 inh: blocks the human KCNK9 two-pore domain potassium channel. HEK293 KCNK9, FluxOR thallium flux fluorescence; stronger effect = lower value. hit rate 1.2% among 310,000. Q9NPC2. B-score at 10 µM;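 active means ratio B-score over 3 SD below the library mean, with starting fluorescence within 5 SD of its mean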;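 further: negative B-score means less thallium flux so channel inhibition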
Target sequence (Q9NPC2 whole entry, looked up, the tested form may be a part): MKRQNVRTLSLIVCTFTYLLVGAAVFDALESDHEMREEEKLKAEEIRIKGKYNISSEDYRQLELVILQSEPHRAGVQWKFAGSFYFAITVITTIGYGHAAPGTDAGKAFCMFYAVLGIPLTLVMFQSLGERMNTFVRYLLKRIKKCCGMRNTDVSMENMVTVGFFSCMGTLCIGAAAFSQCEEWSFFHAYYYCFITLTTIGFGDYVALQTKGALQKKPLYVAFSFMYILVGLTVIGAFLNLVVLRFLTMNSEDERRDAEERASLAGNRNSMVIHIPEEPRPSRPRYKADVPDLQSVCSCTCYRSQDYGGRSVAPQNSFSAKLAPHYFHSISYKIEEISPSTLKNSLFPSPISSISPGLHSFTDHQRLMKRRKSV
hERG rescue: shields human hERG channel from block by proarrhythmic agents. Q12809. CHO-hERG, FluxOR thallium flux, dofetilide IC70 present. activation (rescue from dofetilide block), less the hit threshold, % at 10 µM. hit rate 0.51% among 310,000. AID 1511;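 active means activation above the mean of controls blocked by dofetilide plus 5 SD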;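 further: thallium influx through hERG after potassium depolarization seen as dye fluorescence rise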
Kir21 inh: Kir2.1 (mouse) channel inhibition | P35561 | HEK293-Kir2.1, FluxOR thallium flux fluorescence; stronger effect = lower value | B-score at 10 µM | hit rate 0.85% among 310,000;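 active means fluorescence ratio B-score at or below minus 3 SD of library scores, with starting-brightness B-score within 2 SD, cut at about -4.2 in these data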;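 further: channel flux triggered by added potassium and thallium sulfate stimulus; B-score of peak minus minimum fluorescence over baseline after thallium stimulus; more negative B-score means stronger Kir2.1 block with less thallium influx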
* hit, by the source's call; i = inactive; . = not tested or not shown.

SMILES	KCNQ1 act	KCNK3 inh	KCNQ1 inh	KCNK9 inh	hERG rescue	Kir21 inh
O=C(CSc1ccc(Cl)cc1)NC(=O)NCc1ccco1	i	i	i	i	-6	2.3
C[n+]1ccc(/C=C/c2c[nH]c3ccc(F)cc23)cc1	i	i	11*	-6.7*	-18	-6.7
COc1cccc(CN2CC(C(=O)NCCSc3nnnn3C)CCC2=O)c1 (configuration not stated)	i	i	i	i	-8	-0.85
CCC1(CC)NC(=O)N(CC(=O)OC(C)C(=O)Nc2ccccc2OC)C1=O (configuration not stated)	i	i	i	i	-13	0.11
COc1ccccc1-n1c(SCC(=O)Nc2ccc(NC(C)=O)cc2)nc2c([nH]c3ccccc32)c1=O	i	i	i	i	-18	-0.1
COc1ccc(/C=N/NC(=O)c2ccc(O)cc2)cc1CN1CCCc2ccccc21	i	i	i	-7.9*	-10	-0.6
COc1ccc2nc(NCc3ccccc3)[nH]c2c1	i	i	i	i	-5	-5.3*
O=[N+]([O-])c1cc(C(F)(F)F)ccc1NCCNC(=S)Nc1ccc(Cl)cc1	i	i	6*	i	-5	0.77
Cc1cc(C)cc(-n2ncc3c2CCCC3NC(=O)c2csnn2)c1 (configuration not stated)	i	i	i	i	36*	-0.14
COc1ccc(Cc2nc(C(=O)Nc3ccc(Cl)cc3)cs2)cc1	i	-18*	i	i	-11	0.18
CNc1oc(Cc2cccc3ccccc23)nc1C#N	i	i	i	i	-13	1
CCN(CC)c1ccc(NC2CC(=O)N(CCc3ccc(OC)cc3)C2=O)cc1 (configuration not stated)	i	i	i	i	-11	-0.02
c1cncc(-c2nc(NCc3ccco3)c3ccccc3n2)c1	i	i	i	i	-16	2.3
CN(Cc1cccs1)C(=O)Cn1cnc2cc([N+](=O)[O-])ccc2c1=O	i	i	i	i	-8	-0.7
Cc1cc(C)cc(C(=O)NCC(=O)N2CCN(C(c3ccccc3)c3ccccc3)CC2)c1	i	i	6*	i	-17	0.67
CCCSc1nsc(NC(=O)CC)n1	i	i	i	i	-4	-2
CCCCN1C(=O)/C(=C2/Sc3ccc(OC)cc3N2CC)SC1=S	i	i	i	i	-1	0.42
Cc1ccccc1CSc1nnc(-c2ccco2)n1Cc1ccco1	i	i	i	i	-11	-8.2*
CC(C)C(NC(=O)CN1C(=O)c2ccccc2C1=O)c1ccccc1 (configuration not stated)	i	i	i	i	-10	-1.3
O=C(Cc1ccc(F)cc1)Nc1ccccc1Sc1ccccc1	i	i	i	i	-3	-6.3*
CC(C)OC(=O)/C(=C\c1ccc2c(c1)c1ccccc1n2C)NC(=O)c1ccccc1	i	i	i	-7.9*	-8	-1.5
CCCSc1nc(SCC(=O)NCc2ccccc2)c2c3c(sc2n1)COC(C)(CC)C3 (configuration not stated)	i	i	i	i	-17	-1.2
O=C(Nc1ncc(Cc2cccc(Cl)c2)s1)c1cccs1	i	i	i	-6.7*	-4	-1.5
COc1cccc(NC(=O)c2cc3cccc(OC)c3o/c2=N\O)c1	i	.	7*	i	-9	-1.6
COc1ccccc1NC(=O)c1ccc2c(c1)CCN2S(C)(=O)=O	i	i	i	i	-5	0.07
SMILES	KCNQ1 act	KCNK3 inh	KCNQ1 inh	KCNK9 inh	hERG rescue	Kir21 inh
CCOc1ccc(NC(=O)CN(C)C(=O)c2c(-c3c(F)cccc3Cl)noc2C)cc1OCC	8*	i	i	i	3	-0.06
Nc1ccc2c3c(cccc13)C(=O)N(c1ccccc1)C2=O	i	i	i	i	-42	-5.6
Cc1ccc(S(=O)(=O)Nc2cccnc2Oc2ccc(Cl)cc2)cc1	i	i	i	i	-11	-5*
O=C(Nc1ccccc1C(=O)O)c1cncc(Br)c1	i	i	i	i	6.6*	-0.29
CC(C)n1ncc2c(C(=O)N3CCN(Cc4ccc(Br)s4)CC3)cc(C3CC3)nc21	.	i	.	.	.	.
COc1ccc(OC)c(S(=O)(=O)N2CCN(c3ccccc3)CC2)c1	i	i	i	i	-11	-0.26
Cc1cc(C)cc(NC(=O)N(CCC#N)Cc2cccs2)c1	i	i	i	i	-2	0
CCCN(c1ccccc1F)S(=O)(=O)c1cc(-c2cc(C)no2)ccc1OC	i	i	i	-7.8*	-16	-1.2
Cc1onc(-c2ccccc2Cl)c1C(=O)Nc1nnc(-c2ccc(Cl)cc2Cl)s1	i	i	8*	i	-9	2.7
Cc1cccc(C)c1NC(=O)CNC(=O)c1ccc2c(c1)NC(=O)CS2	.	i	.	.	.	.
CCCCCn1c(SCc2ccncc2)nc2cc(C(=O)NCc3ccco3)ccc2c1=O	i	i	10*	i	-9	-1.7
O=C(Nc1cc2c(cc1Br)OCCO2)c1cccnc1	i	i	i	i	-7	-1.3
CC(CC(=O)Nc1cccc(S(=O)(=O)N2CCCCC2)c1)c1ccccc1 (configuration not stated)	.	i	.	.	.	.
N/C(=N\OC(=O)CC(c1ccccc1)c1ccccc1)c1cccnc1	i	i	i	i	4.6*	-0.47
Cc1ccc(C(=O)Sc2cccccc2=O)cc1	15*	i	i	i	5.5*	-2.5
COc1ccc(/C=N\NC(=O)c2ccccc2Br)cc1COc1c(F)c(F)cc(F)c1F	i	i	6*	i	-9	-0.31
O=C(COc1ccc2ccccc2c1Br)Nc1cccnc1	i	i	i	i	23*	0.12
Oc1oc(-c2ccccc2)nc1/C=N/c1nccs1	12*	i	i	i	0	-1.4
CCN(c1ccc(F)cc1)S(=O)(=O)c1cccc2nsnc12	i	i	i	i	-5	-5.5*
Cc1ccccc1C(=O)NNC(=S)NC(=O)c1cccs1	i	i	i	i	-8	-0.2
O=C(Cc1ccsc1)NNC(=O)c1ccccc1O	i	i	i	i	-16	-0.12
CCOc1ccc(C(=O)NC(=S)N(Cc2ccccc2)Cc2ccccc2)cc1	75*	i	i	i	27*	2.1
Cc1ccc(CNC(=O)C2CCC(=O)N(C3CCCC3)C2)c(F)c1F (configuration not stated)	i	i	i	i	-8	-1.2

Screening data deposited in PubChem by Johns Hopkins Ion Channel Center.
